Measured values published in paper PMC4725056 (Nature chemistry, 2015).

What was measured:
Format in all cases: cell-based, human
[1] = test system: H1299 cells; assay: Measurement of ROS production; conditions: pretreated with 1 mM or 3 mM NAC for one hour, followed by 5 μM DC_AC50 for 12 hours
[2] = test system: lung cancer H1299 cells; assay: Cell proliferation; conditions: DC_AC50 (10 μM)
[3] = test system: p-AMPK and p-ACC1 in H1299 cells; assay: AMPK and ACC1 phosphorylation; conditions: together with DC_AC50 (10 μM), 12 hours
[4] = test system: H1299 cells; assay: Total cellular copper content by inductively coupled plasma mass spectrometry; conditions: copper chelator control
How it was run: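 Total cellular copper in H1299 cells measured by inductively coupled plasma mass spectrometry after test-compound treatment; tetrathiomolybdate served as the copper-chelator control.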

[5] = test system: H1299 cells; assay: Lipid biosynthesis; conditions: 10 μM compound C together with DC_AC50

Row | Structure (SMILES) | rescue of DC_AC50-induced ROS increase [1] | rescue of cell-proliferation inhibition by DC_AC50 [2] | rescue of DC_AC50-induced AMPK and ACC1 phosphorylation [3] | decrease of the total cellular copper content [4] | rescue of lipid biosynthesis reduced by DC_AC50 [5]
1 | CC(=O)N[C@@H](CS)C(=O)O [NAC, N-acetyl-L-cysteine] | rescued almost completely | partially rescued | failed to rescue | – | –
2 | [SH-].[SH-].[S]=[Mo]=[S] [TM, tetrathiomolybdate] | – | – | – | ~40% | –
3 | c1cc(-c2cnn3cc(-c4ccc(OCCN5CCCCC5)cc4)cnc23)ccn1 [compound C] | – | partially rescued | almost completely reversed | – | recovered
